Assay results reported in publication PMC6995037 (Biochemistry, 2015).
Entries after “also recorded” stand apart in the source; their conditions may differ. Like-named read-outs stand apart in the source and are kept apart here. Values belong to the molecule of their own block, whether it stands above or below them. No end group written: not given here.

B1: Chica_(410–478) (domain or fragment, human, UniProt Q9H4H8 410-478, looked up)
chain: QTSITTACAGTQTAVITRIASSQTTIWSRSTTTQTDMDENILFPRGTQSTEGSPVSKMSVSRSSSLKSS
B2: LC8 (natural protein)
chain: MSDRKAVIKNADMSEEMQQDAVDCATQALEKYNIEKDIAAYIKKEFDKKYNPTWHCIVGRNFGSYVTHETRHFIYFYLGQVAILLFKSG

Assays:
LC8 [1] = biological target: T1, LC8 (Drosophila melanogaster, UniProt Q24117); conditions: read-out: binding affinity; Pak1; cited from earlier work
LC8 [2] = biological target: T1, LC8; experiment: Isothermal titration calorimetry of LC8 binding to Chica motif peptides; conditions: for relative affinity, in words: comparison between Chica motif peptides; for fold weaker affinity than QT1p: relative to QT1p (Kd 0.4 μM)
Procedure, shortened: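 Synthetic peptides of Chica motifs, with added non-native N-terminal residues for solubility and A280 quantitation, at 280–300 μM final in 50 mM sodium phosphate, 50 mM NaCl, 0.5 mM sodium azide, pH 7.5. Titrated into 30–35 μM LC8 in the cell at 25 °C. Peak areas were fitted to a single-site model for N, Kd, ΔH and ΔS. Values are the average of three independent experiments.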

LC8 [3] = biological target: B2; experiment: ITC
LC8 [4] = biological target: B2; experiment: ITC; remark: listed apart in the source
Chica_(410–478) = biological target: B1; experiment: ITC
LC8 [5] = biological target: T1, LC8; conditions: of 17 motifs; cited from earlier work

Molecule: Pak1: LC8 recognition motif of Pak1 (TPTRDVATSP)
Kd (LC8 [1]): 42.7 µM

Molecule: SYSVSEVGTQTSI [QT2p]
relative affinity, in words (LC8 [2]; ITC, listed as QT2): bind LC8 with a similar affinity
fold weaker affinity than QT1p (LC8 [2]): over 10 fold

Molecule: SYTTACAGTQTAV [QT3p]
binding to LC8, in words (LC8 [2]; ITC, 25 °C, pH 7.5): too weak to be measured accurately by ITC; also recorded: immeasurably weak

relative affinity, in words (LC8 [2]; ITC): bind LC8 with a similar affinity
Molecule: SYWSRSTTTQTDM [QT4p]
fold weaker affinity than QT1p (LC8 [2]): over 10 fold

dH (LC8 [3]): -6.8 ± 0.2 kcal/mol
stoichiometry N (LC8 [3]): 1
Molecule: SYRKAIDAATQTEE [QT1p]

Molecule: B1
Kd (LC8 [4]): 0.4 ± 0.1 µM

Kd (LC8 [3]): 6.3 ± 0.4 µM
dH (LC8 [3]): -8.5 ± 1.1 kcal/mol
stoichiometry N (LC8 [3]): 1
Molecule: SYSVSEVGTQTSI [QT2p]

Kd (LC8 [3]): 5.2 ± 0.1 µM
dH (LC8 [3]): -8.2 ± 0.1 kcal/mol
stoichiometry N (LC8 [3]): 1
Molecule: SYWSRSTTTQTDM [QT4p]

Molecule: B2
dH (Chica_(410–478)): -7.6 ± 0.2 kcal/mol
stoichiometry N (Chica_(410–478)): 3

B3: ASCIZ: transcription factor ASCIZ with 17 motifs (protein, UniProt O43313 1-823, looked up)
ATM interactor: MAASEAAAAAGSAALAAGARAVPAATTGAAAAASGPWVPPGPRLRGSRPRPAGATQQPAVPAPPAGELIQPSVSELSRAVRTNILCTVRGCGKILPNSPALNMHLVKSHRLQDGIVNPTIRKDLKTGPKFYCCPIEGCPRGPERPFSQFSLVKQHFMKMHAEKKHKCSKCSNSYGTEWDLKRHAEDCGKTFRCTCGCPYASRTALQSHIYRTGHEIPAEHRDPPSKKRKMENCAQNQKLSNKTIESLNNQPIPRPDTQELEASEIKLEPSFEDSCGSNTDKQTLTTPPRYPQKLLLPKPKVALVKLPVMQFSVMPVFVPTADSSAQPVVLGVDQGSATGAVHLMPLSVGTLILGLDSEACSLKESLPLFKIANPIAGEPISTGVQVNFGKSPSNPLQELGNTCQKNSISSINVQTDLSYASQNFIPSAQWATADSSVSSCSQTDLSFDSQVSLPISVHTQTFLPSSKVTSSIAAQTDAFMDTCFQSGGVSRETQTSGIESPTDDHVQMDQAGMCGDIFESVHSSYNVATGNIISNSLVAETVTHSLLPQNEPKTLNQDIEKSAPIINFSAQNSMLPSQNMTDNQTQTIDLLSDLENILSSNLPAQTLDHRSLLSDTNPGPDTQLPSGPAQNPGIDFDIEEFFSASNIQTQTEESELSTMTTEPVLESLDIETQTDFLLADTSAQSYGCRGNSNFLGLEMFDTQTQTDLNFFLDSSPHLPLGSILKHSSFSVSTDSSDTETQTEGVSTAKNIPALESKVQLNSTETQTMSSGFETLGSLFFTSNETQTAMDDFLLADLAWNTMESQFSSVETQTSAEPHTVSNF
number of motifs that bind LC8 (LC8 [5]): 11
